In PMC2692502 (Journal of Antimicrobial Chemotherapy, 2009):

Assays:
[1] = Study 2: single- and multiple-dose pharmacokinetics of the 2 min iv injection; assay type: in vivo, human; conditions: both, human, iv; for Cmax: HPLC; for Tmax: median (range); for Vd: V; for dose excreted: urine
In short: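 Healthy adults were randomized single-blind to 6 or 4 mg/kg test compound or placebo as a 2 min peripheral iv injection by syringe driver, once daily for 7 days. Heparinized blood was drawn on days 1 and 7, from predose to 24 h after injection start, plus 36 and 48 h on day 7. Total plasma drug was measured by HPLC (LLOQ 3 mg/L). Non-compartmental analysis gave AUC by the trapezoidal rule and CL, reported as arithmetic means.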

[2] = cited from earlier work
[3] = Study 2: safety and tolerability; assay type: in vivo, human
In short: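 Healthy adults (24 enrolled) were randomized 3:2:1 in a single-blind, placebo-controlled, parallel-group design. Groups received test compound 6 mg/kg, 4 mg/kg or placebo as a 2 min peripheral iv injection by syringe driver, once daily for 7 days. All subjects entered the safety analysis. The investigator graded AEs for relatedness (not, unlikely, possibly, probably) and severity. Tabulated AEs were possibly or probably related. Follow-up was 9–11 days after last dose.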

[4] = plasma, 4 mg/kg, Study 2, day 7, 4 mg/kg 2 min iv injection once daily, plasma, arithmetic mean (SD), n = 8, SD
[5] = plasma, 6 mg/kg, Study 2, day 1, 6 mg/kg 2 min iv injection, plasma, arithmetic mean (SD), n = 12, SD
[6] = Study 2, 4 mg/kg 2 min iv injection once daily for 7 days, n = 8
[7] = Study 2, 6 mg/kg 2 min iv injection once daily for 7 days, n = 12

CCCCCCCCCC(=O)N[C@@H](Cc1c[nH]c2ccccc12)C(=O)N[C@H](CC(N)=O)C(=O)N[C@@H](CC(=O)O)C(=O)N[C@@H]1C(=O)NCC(=O)N[C@@H](CCCN)C(=O)N[C@@H](CC(=O)O)C(=O)N[C@H](C)C(=O)N[C@@H](CC(=O)O)C(=O)NCC(=O)N[C@H](CO)C(=O)N[C@@H]([C@H](C)CC(=O)O)C(=O)N[C@@H](CC(=O)c2ccccc2N)C(=O)O[C@@H]1C [daptomycin]
Cmax [1, 4]: 62.8 µg/mL | Tmax ([1]; plasma, 4 mg/kg, Study 2, day 1, 4 mg/kg 2 min iv injection, plasma, n = 8): 8.4 min | Tmax ([1]; plasma, 4 mg/kg, Study 2, day 7, 4 mg/kg 2 min iv injection once daily, plasma, n = 8): 15 min | Vd ([1]; plasma, 4 mg/kg, Study 2, day 1, 4 mg/kg 2 min iv injection, plasma, arithmetic mean (SD), n = 8, SD): 0.116 L/kg | Vd [1, 4]: 0.109 L/kg | half-life ([1]; plasma, 4 mg/kg, t1/2, Study 2, day 1, 4 mg/kg 2 min iv injection, plasma, arithmetic mean (SD), n = 8, SD): 545 min | half-life ([1]; plasma, 4 mg/kg, t1/2, Study 2, day 7, 4 mg/kg 2 min iv injection once daily, plasma, arithmetic mean (SD), n = 8, SD): 536 min | AUC(0-inf) ([1]; plasma, 4 mg/kg, SD): 468 µg·h/mL | AUC(0-t) ([1]; plasma, 4 mg/kg, SD): 475 µg·h/mL | clearance ([1]; plasma, 6 mg/kg, CL, Study 2, day 7, 6 mg/kg 2 min iv injection once daily, plasma, arithmetic mean (SD), n = 12, SD): 0.145 mL/min/kg | Cmax [1, 5]: 97.5 µg/mL | Cmax ([1]; plasma, 6 mg/kg, Study 2, day 7, 6 mg/kg 2 min iv injection once daily, plasma, arithmetic mean (SD), n = 12, SD): 91.8 µg/mL | Tmax ([1]; plasma, 6 mg/kg, Study 2, day 1, 6 mg/kg 2 min iv injection, plasma, n = 12): 1.8 min | Tmax ([1]; plasma, 6 mg/kg, Study 2, day 7, 6 mg/kg 2 min iv injection once daily, plasma, n = 12): 15 min | Vd [1, 5]: 0.106 L/kg | half-life ([1]; plasma, 6 mg/kg, t1/2, Study 2, day 1, 6 mg/kg 2 min iv injection, plasma, arithmetic mean (SD), n = 12, SD): 506 min | AUC(0-t) ([1]; plasma, 6 mg/kg, SD): 701 µg·h/mL | dose excreted ([1]; 4 mg/kg, SD): 54.3% | dose excreted ([1]; 6 mg/kg, SD): 56.7% | steady state reached by ([2]; 30 min iv infusion, independent of dose): ≤ 3 days | volume of distribution (V) ([2]; average): ~0.1 L/kg | Subjects with at least one adverse event possibly or probably related to study drug: Any adverse event [3, 6]: 2 (25) n (%) | Subjects with related adverse event: Gastrointestinal disorders [3, 6]: 1 (13) n (%) | Subjects with related adverse event: Infections and infestations [3, 6]: 0 n (%) | Subjects with related adverse event: Nervous system disorders [3, 6]: 1 (13) n (%) | Subjects with related adverse event: dizziness [3, 6]: 0 n (%) | Subjects with related adverse event: dizziness postural [3, 6]: 0 n (%) | Subjects with related adverse event: flatulence [3, 6]: 1 (13) n (%) | Subjects with related adverse event: headache [3, 6]: 0 n (%) | Subjects with related adverse event: lethargy [3, 6]: 1 (13) n (%) | Subjects with related adverse event: nausea [3, 6]: 0 n (%) | Subjects with related adverse event: pain in extremity [3, 6]: 1 (13) n (%) | Subjects with related adverse event: paraesthesia [3, 6]: 0 n (%) | Subjects with related adverse event: upper respiratory tract infection [3, 6]: 0 n (%) | subjects with erythema (local injection-site reaction) [3, 6]: five subjects | Subjects with at least one adverse event possibly or probably related to study drug: Any adverse event [3, 7]: 3 (25) n (%) | Subjects with related adverse event: Gastrointestinal disorders [3, 7]: 0 n (%) | Subjects with related adverse event: Infections and infestations [3, 7]: 0 n (%) | Subjects with related adverse event: Nervous system disorders [3, 7]: 3 (25) n (%) | Subjects with related adverse event: dizziness [3, 7]: 1 (8) n (%) | Subjects with related adverse event: dizziness postural [3, 7]: 1 (8) n (%) | Subjects with related adverse event: flatulence [3, 7]: 0 n (%) | Subjects with related adverse event: headache [3, 7]: 1 (8) n (%) | Subjects with related adverse event: lethargy [3, 7]: 0 n (%) | Subjects with related adverse event: nausea [3, 7]: 0 n (%) | Subjects with related adverse event: pain in extremity [3, 7]: 0 n (%) | Subjects with related adverse event: paraesthesia [3, 7]: 0 n (%) | Subjects with related adverse event: upper respiratory tract infection [3, 7]: 0 n (%) | subjects with erythema (local injection-site reaction) [3, 7]: two subjects | time to resolution of local injection-site reactions ([3]; Study 2, 2 min iv injection, reactions generally mild and transient): ≤ 1 h | serious or other significant AEs ([3]; Study 2, multiple-dose, 24 subjects enrolled (placebo included)): no serious or other significant AEs
